Laboratory results as given in ChEMBL document CHEMBL3352115, “Discovery of APD334: Design of a Clinical Stage Functional Antagonist of the Sphingosine-1-phosphate-1 Receptor” (ACS Med Chem Lett, 2014).

What was measured:
[1] = Cmax in monkey at 1 mg/kg, iv or 3 mg/kg, po; assay type: ADME, organism-based, Macaca mulatta; conditions: rhesus monkey, in vivo
Method in brief: (§1)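 Preclinical iv/po PK; amorphous free acid dosed orally as a suspension in 0.5% methyl cellulose; clearance and Vss from intravenous administration.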

[2] = Ratio of plasma concentration in Sprague-Dawley rat at 14.5 ug/hr/kg dosed as constant infusion to IC50 for reduction in peripheral lymphocyte count in orally dosed rat; assay type: ADME, organism-based; conditions: in vivo, po
Method in brief: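 Male Sprague–Dawley rats received a 48 h constant infusion at 14.5 μg/h/kg, and plasma drug concentration was taken at the 48 h time point. […] The ratio is the 48 h plasma concentration divided by that IC50.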

[3] = Volume of distribution at steady state in mouse at 1 mg/kg, iv; assay type: ADME, organism-based; design: dose 1 mg/kg, route intravenous; conditions: in vivo, read-out: Vdss
[4] = Volume of distribution at steady state in dog at 1 mg/kg, iv; assay type: ADME, organism-based, Canis lupus familiaris; design: dose 1 mg/kg, route intravenous; conditions: in vivo, read-out: Vdss
[5] = Cmax in rat at 1 mg/kg equivalent, po; assay type: ADME, organism-based; design: dose 1 mg/kg, route oral; conditions: in vivo
Method in brief: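 SD rat given L-arginine salt orally as a solution in sterile water, 1.0 mg/kg free-acid equivalent; Cmax measured.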

[6] = AUC (0 to infinity) in monkey at 1 mg/kg, iv or 3 mg/kg, po; assay type: ADME, organism-based, Macaca mulatta; conditions: rhesus monkey, plasma; method in brief: as §1
[7] = target: Voltage-gated inwardly rectifying potassium channel KCNH2 (Homo sapiens, UniProt Q12809); assay: Inhibition of human ERG by patch clamp assay
Rattus norvegicus [8] = assay: Reduction in ankle diameter in Lewis rat collagen-induced arthritis model at 3 mg/kg, po qd measured on day 17 (reference value: +/- inches); assay type: functional
Method in brief: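 Female Lewis rats with collagen-induced arthritis, prophylactic daily oral dosing; ankle diameter (inches) and body weight recorded at day 17 end point; mean ± SEM.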

[9] = Systemic clearance in dog at 1 mg/kg, iv; assay type: ADME, organism-based, Canis lupus familiaris; design: dose 1 mg/kg, route intravenous; conditions: in vivo
[10] = Elimination half life in dog at 3 mg/kg, po; assay type: ADME, organism-based, Canis lupus familiaris; design: dose 3 mg/kg, route oral; conditions: in vivo, read-out: beta t1/2 (converted); method in brief: as §1
[11] = target: Sphingosine 1-phosphate receptor 5 (Homo sapiens) (UniProt Q9H228); assay: Agonist activity at human S1P5 receptor by beta-arrestin recruitment assay relative to S1P
Rattus norvegicus [12] = assay: Induction of body weight regain in Lewis rat collagen-induced arthritis model at 3 mg/kg, po qd measured on day 17 (reference value: 160.3 +/- 2.3 g); assay type: functional

Sequence of Voltage-gated inwardly rectifying potassium channel KCNH2 (Q12809 whole entry): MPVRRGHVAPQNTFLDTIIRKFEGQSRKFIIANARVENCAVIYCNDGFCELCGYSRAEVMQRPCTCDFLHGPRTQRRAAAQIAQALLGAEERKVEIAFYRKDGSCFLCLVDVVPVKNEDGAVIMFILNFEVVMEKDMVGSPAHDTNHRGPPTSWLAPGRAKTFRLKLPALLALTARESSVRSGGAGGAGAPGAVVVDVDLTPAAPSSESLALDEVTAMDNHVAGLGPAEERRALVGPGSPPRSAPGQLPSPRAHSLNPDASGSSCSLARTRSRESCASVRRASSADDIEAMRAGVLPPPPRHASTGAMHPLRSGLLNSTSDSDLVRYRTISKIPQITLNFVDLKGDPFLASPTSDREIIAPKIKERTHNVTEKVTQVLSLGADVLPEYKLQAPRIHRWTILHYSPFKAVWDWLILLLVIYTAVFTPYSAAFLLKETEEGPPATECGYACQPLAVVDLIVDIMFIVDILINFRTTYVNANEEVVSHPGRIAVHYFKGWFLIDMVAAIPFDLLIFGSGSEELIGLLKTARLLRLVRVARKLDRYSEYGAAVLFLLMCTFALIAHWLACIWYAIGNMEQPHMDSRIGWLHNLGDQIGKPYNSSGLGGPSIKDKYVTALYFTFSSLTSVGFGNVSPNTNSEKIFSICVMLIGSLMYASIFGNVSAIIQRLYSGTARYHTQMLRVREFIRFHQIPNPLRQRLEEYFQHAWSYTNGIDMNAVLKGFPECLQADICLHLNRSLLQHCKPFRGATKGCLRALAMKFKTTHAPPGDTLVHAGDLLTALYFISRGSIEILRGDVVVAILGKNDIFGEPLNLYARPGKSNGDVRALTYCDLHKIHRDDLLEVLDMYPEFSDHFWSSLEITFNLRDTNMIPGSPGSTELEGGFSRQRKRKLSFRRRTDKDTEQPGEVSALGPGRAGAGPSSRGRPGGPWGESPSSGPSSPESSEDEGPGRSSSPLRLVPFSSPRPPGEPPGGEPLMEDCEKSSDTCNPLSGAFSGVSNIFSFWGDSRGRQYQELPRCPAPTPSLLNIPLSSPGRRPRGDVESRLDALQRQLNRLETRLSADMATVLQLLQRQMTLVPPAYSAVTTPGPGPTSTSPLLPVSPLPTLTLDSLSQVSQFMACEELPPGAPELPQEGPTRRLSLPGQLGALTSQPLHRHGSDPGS
Sequence of Sphingosine 1-phosphate receptor 5 (Homo sapiens) (Q9H228 whole entry): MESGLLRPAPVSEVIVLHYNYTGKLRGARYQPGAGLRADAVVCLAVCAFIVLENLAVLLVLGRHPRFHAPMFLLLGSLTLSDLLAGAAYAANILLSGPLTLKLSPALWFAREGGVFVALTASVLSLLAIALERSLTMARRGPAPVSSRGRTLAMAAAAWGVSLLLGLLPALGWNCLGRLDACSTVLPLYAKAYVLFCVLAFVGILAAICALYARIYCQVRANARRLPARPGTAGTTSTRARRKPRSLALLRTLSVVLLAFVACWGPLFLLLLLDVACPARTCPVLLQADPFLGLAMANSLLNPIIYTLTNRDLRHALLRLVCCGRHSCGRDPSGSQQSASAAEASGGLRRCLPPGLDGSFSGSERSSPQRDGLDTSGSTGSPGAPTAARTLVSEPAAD

Compound: O=C(O)C[C@H]1CCc2c1[nH]c1ccc(OCc3ccc(C4CCCC4)c(C(F)(F)F)c3)cc21 [ETRASIMOD]
- Cmax [1]: 2870 ng/mL
- Ratio [2]: 2
- Vd [3]: 1.93 L/kg
- Vd [4]: 0.609 L/kg
- Cmax [5]: 361 ng/mL
- AUC(0-inf) [6]: 23100 ng·h/mL
- IC50 [7]: > 30 µM
- Activity (Rattus norvegicus [8]): 0.269 inches
- clearance [9]: 0.23 mL/min/kg
- half-life [10]: 28.8 h
- Emax [11]: 73%
- Activity (Rattus norvegicus [12]): 182.3 g
